Measurements collected from several papers.
Each line is one published result; the experiments were not run side by side.
EGFR L858R/T790M: Epidermal growth factor receptor (EGFR, Homo sapiens, UniProt P00533, L858R/T790M)
EGFR: Epidermal growth factor receptor (EGFR, Homo sapiens, UniProt P00533)
EGFR L861Q: Epidermal growth factor receptor (EGFR, Homo sapiens, UniProt P00533, L861Q)
EGFR T790M: Epidermal growth factor receptor (EGFR, Homo sapiens, UniProt P00533, T790M)
EGFR del752-759: Epidermal growth factor receptor (EGFR, Homo sapiens, UniProt P00533, del752-759)
EGFR G719S: Epidermal growth factor receptor (EGFR, Homo sapiens, UniProt P00533, G719S)

| SMILES | target | observed | action | method | concentration | endpoint | value |
| --- | --- | --- | --- | --- | --- | --- | --- |
| C=CC(=O)Nc1cc(Nc2nc(N3CCc4sccc4C3)c3cccnc3n2)c(OC)cc1N1CCN(CCO)CC1 | EGFR L858R/T790M | enzyme activity | inhibitor | ELISA | 0.1 µM | inhibition | 2% |
| COc1cc2ncnc(Nc3ccc(Oc4ccccc4)c(C)c3C)c2cc1OC | EGFR | enzyme activity | inhibitor |  | 1 µM | inhibition | 91% |
| Cc1ccc(NC(=O)c2ccc(C)c(C(F)(F)F)c2)cc1C#Cc1nn(C2CCC(O)CC2)c2ncnc(N)c12 (stereo not drawn) | EGFR L861Q | cell-free assay |  |  | 10 µM | remaining signal | 0% |
| Cc1ccc(C(=O)Nc2ccc(CN3CCN(C)CC3)c(C(F)(F)F)c2)cc1C#Cc1cnc2cccnn12 | EGFR T790M | cell-free assay |  |  | 23.5 nM | remaining signal | 94% |
| CNCc1ccccc1-c1csc([C@H](C)Nc2nc(C)nc3cc(OC)c(OC)cc23)c1 | EGFR L858R/T790M | cell-free assay |  | competition with immobilised ligand | 1 µM | remaining binding | 87% |
| CC(C)[C@@H]1NC(=O)CC(c2ccccc2)NC(=O)CC(CCC(N)=O)NC(=O)[C@H](Cc2ccc(O)cc2)NC(=O)[C@H](Cc2ccc(O)cc2)NC(=O)[C@H](Cc2ccccc2)NC(=O)[C@@H](Cc2ccc(O)cc2)NC(=O)CSC[C@@H](C(=O)NCC(N)=O)NC(=O)CCNC(=O)[C@H](CCCNC(=N)N)NC(=O)[C@H](CCCNC(=N)N)NC(=O)[C@H](Cc2ccc(O)cc2)NC(=O)[C@H](C(C)C)NC(=O)[C@H](C(C)C)NC(=O)[C@H](CC(N)=O)NC1=O (stereo partly drawn) | EGFR | binding |  | SPR |  | kon | 165000 M⁻¹ s⁻¹ |
| C[C@H]1CCN(c2nccc(-c3cnn4ncccc34)n2)C1 | EGFR del752-759 | binding |  |  | 1 µM | remaining binding | 97% |
| COc1cc(-c2cc(-c3ccc(N4CCNCC4)cc3)cnc2N)cc(OC)c1OC | EGFR L861Q | enzyme activity | inhibitor |  | 0.1 µM | inhibition | 6% |
| O=C(c1ccc(Nc2ncc(Cl)c(-c3ccc(Cl)s3)n2)cc1)N1CCC(N2CCCC2)CC1 | EGFR T790M | binding |  | competition with immobilised ligand | 1 µM | remaining binding | 63% |
| N[C@H]1CCN(c2nccc(-c3cnn4ncccc34)n2)C1 | EGFR del752-759 | binding |  |  | 1 µM | remaining binding | 88% |
| CCOc1cc2ncnc(Nc3cccc(Br)c3)c2cc1OCC | EGFR | cell-free assay |  |  | 0.5 µM | remaining signal | 2.02% |
| C[C@H](c1ccnc(Nc2nc3ccc(-c4cc(N(C)C)ncn4)cc3[nH]2)c1)N1CCN(C(=O)CC(F)(F)F)CC1 | EGFR L861Q | cell-free assay |  | competition with immobilised ligand | 0.1 µM | remaining binding | 76% |
| N#C/C(=C\c1ccc(O)c(O)c1)C(=O)NCc1ccccc1 | EGFR | cell-free assay |  |  | 0.5 µM | remaining signal | 72.4% |
| CCC(=O)N[C@@H]1CC[C@H](C(=O)N(C)c2ccc(-c3nc4ccccc4o3)cc2)C1 | EGFR G719S | cell-free assay |  | competition with immobilised ligand | 1 µM | remaining binding | 96% |
| Cc1cnn2ncc(-c3ccnc(N(C)C)n3)c2c1 | EGFR G719S | binding |  |  | 1 µM | remaining binding | 100% |
| N#Cc1ccc(Nc2ccc3[nH]c(=O)[nH]c3c2)c(Cl)c1 | Epidermal growth factor receptor (EGFR, Homo sapiens, UniProt P00533, del747-750/T751S) | cell-free assay |  | competition with immobilised ligand | 1 µM | remaining binding | 100% |
| CC1CCCN1c1nccc(-c2cnn3ncccc23)n1 (stereo not drawn) | Epidermal growth factor receptor (EGFR, Homo sapiens, UniProt P00533, G719C) | binding |  |  | 1 µM | remaining binding | 100% |
| O=C1CCc2cc(Nc3cc(OC4CCOCC4)c([N+](=O)[O-])cc3Cl)ccc2N1 | EGFR T790M | cell-free assay |  | competition with immobilised ligand | 1 µM | remaining binding | 85% |
| Cc1cnc(NC2CCOCC2)nc1-n1cnc(C(=O)NC(CN)c2cc(F)cc(Cl)c2)c1 (stereo not drawn) | Epidermal growth factor receptor (EGFR, Homo sapiens, UniProt P00533, L858R) | enzyme activity | inhibitor | radiometric | 1 µM | remaining activity | 112% |
| O=C(O)c1cc(-c2ccc(C3CCNCC3)cc2)c2ccc(-c3ccc(C(F)(F)F)cc3)cc2c1 | EGFR G719S | cell-free assay |  | competition with immobilised ligand | 1 µM | remaining binding | 100% |
| Nc1ncnc2occ(-c3ccc(NC(=O)Nc4cc(C(F)(F)F)ccc4F)cc3)c12 | EGFR L858R/T790M | cell-free assay |  |  | 20 µM | remaining signal | 13% |
